The source of these data is ChEMBL document CHEMBL1154125, “Ebenfurans IV-VIII from Onobrychis ebenoides: evidence that C-prenylation is the key determinant of the cytotoxicity of 3-formyl-2-arylbenzofurans” (J Nat Prod, 2008).

Experiment [1] relates to MCF7. In words: Cytotoxicity against human MCF7 cells by MTT assay in presence of 17-beta-estradiol. It is filed as functional, cell-based. The essentials:
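In phenol red-free MEM with 5% dextran-charcoal-treated FBS containing 0.1 nM 17β-estradiol, MCF-7 cultures received increasing concentrations of agents (DMSO solutions) for 3 days. Readout was MTT formazan absorbance at 550 nm relative to cells given the hormone alone. EC50 = concentration reaching 50% of efficacy, derived only for statistically significant effects.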
Background: Formazan colour is commonly taken as a measure of viable cells.

Experiment [2] concerns the target T1, Estrogen receptor (Homo sapiens) (UniProt P03372).
T1 sequence (whole entry): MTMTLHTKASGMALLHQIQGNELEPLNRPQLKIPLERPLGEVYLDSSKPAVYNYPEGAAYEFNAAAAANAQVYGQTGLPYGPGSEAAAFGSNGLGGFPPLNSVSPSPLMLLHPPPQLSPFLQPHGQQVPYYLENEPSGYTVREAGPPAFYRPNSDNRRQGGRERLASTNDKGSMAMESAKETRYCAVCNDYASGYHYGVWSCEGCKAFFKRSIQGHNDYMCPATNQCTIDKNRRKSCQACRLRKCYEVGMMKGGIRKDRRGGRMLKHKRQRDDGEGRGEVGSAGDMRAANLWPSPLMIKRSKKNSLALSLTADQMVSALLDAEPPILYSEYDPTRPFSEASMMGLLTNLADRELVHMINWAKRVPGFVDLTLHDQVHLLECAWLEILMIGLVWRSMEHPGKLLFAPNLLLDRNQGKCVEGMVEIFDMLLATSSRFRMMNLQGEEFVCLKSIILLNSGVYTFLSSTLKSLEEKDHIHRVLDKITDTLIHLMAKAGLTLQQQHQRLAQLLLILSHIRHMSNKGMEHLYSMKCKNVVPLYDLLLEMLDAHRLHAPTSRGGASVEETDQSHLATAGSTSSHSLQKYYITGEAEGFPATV
In words: Binding affinity to recombinant ERalpha by fluorescence polarization assay relative to 17-beta-estradiol. (In fluorescence polarisation assays a small probe gives low polarisation when free and higher when bound to something large.)

The subject of experiment [3] is MCF7. Nature of the experiment: Cytotoxicity against human MCF7 cells at 10 uM by MTT assay relative to control in absence of 17-beta-estradiol. It counts as functional. The method in brief:
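MCF-7 cells were grown in phenol red-free MEM with 5% dextran-charcoal-stripped FBS and vehicle (DMSO) only. They were exposed for 3 days to agents dissolved in DMSO: test compounds at 10 µM, 17β-estradiol at 0.1 nM, ICI 182,780 at 1 µM. MTT formazan was read at 550 nm. Efficacy = OD test × 100/OD vehicle control, given as mean ± SEM of at least three independent assays.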

In experiment [4] the test system is MCF7. In words: Cytotoxicity against human MCF7 cells at 10 uM by MTT assay relative to control in presence of 17-beta-estradiol. It counts as functional. The method in brief: (§1)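 MCF-7 cells were kept in phenol red-free MEM with 5% dextran-charcoal-stripped FBS supplemented with 0.1 nM 17β-estradiol. They were treated for 3 days with test compounds at 10 µM, 17β-estradiol at 0.1 nM, or ICI 182,780 at 1 µM, all in DMSO. MTT conversion was read at 550 nm. OD × 100/OD of estradiol-alone control, mean ± SEM, ≥3 independent assays.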

The test system of experiment [5] is MCF7. Nature of the experiment: Cytotoxicity against human MCF7 cells by MTT assay in absence of 17-beta-estradiol. It counts as functional, cell-based. The essentials:
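Cells were grown in steroid-depleted medium (phenol red-free MEM, 5% dextran-charcoal FBS) plus DMSO vehicle. Increasing concentrations of agents in DMSO were applied for 3 days. Viable cells were estimated from MTT formazan absorbance at 550 nm. EC50 = concentration giving 50% of efficacy, computed only for statistically significant effects.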

In experiment [6] the test system is MCF7. Nature of the experiment: Cytotoxicity against human MCF7 cells at 0.1 nM by MTT assay relative to control in presence of 17-beta-estradiol. It is filed as functional. The method in brief:
as §1

In experiment [7] the test system is MCF7. In words: Cytotoxicity against human MCF7 cells at 0.1 nM by MTT assay relative to control in absence of 17-beta-estradiol. It counts as functional.
The test system of experiment [8] is MCF7. Nature of the experiment: Cytotoxicity against human MCF7 cells at 1 uM by MTT assay relative to control in the absence of 17-beta-estradiol. It counts as functional. The essentials:
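MCF-7 cells in phenol red-free MEM with 5% dextran-charcoal-stripped FBS, vehicle (DMSO) only, no estradiol. ICI 182,780 at 1 µM applied for 3 days. Viable cells assessed by MTT formazan absorbance at 550 nm. Efficacy = OD treated ×100/OD vehicle control; mean ± SEM of at least three independent assays.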

Experiment [9] deals with MCF7. Nature of the experiment: Cytotoxicity against human MCF7 cells at 1 uM by MTT assay relative to control in presence of 17-beta-estradiol. It counts as functional. The essentials:
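MCF-7 cells in phenol red-free MEM with 5% dextran-charcoal-stripped FBS, supplemented with 0.1 nM 17β-estradiol. Treated with ICI 182,780 at 1 µM (DMSO) for 3 days. MTT conversion to formazan read at 550 nm. Efficacy = OD treated ×100/OD of estradiol-alone control; mean ± SEM of ≥3 independent assays.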

As a reminder, the EC50 is the concentration at which the effect is half-maximal. Turning to `COc1cc2oc(-c3ccc(O)cc3O)c(C=O)c2c(O)c1CC=C(C)C` [EBENFURAN III], the figures for the EC50 in the experiment with MCF7 [1] and with MCF7 [5] were 2.9 µM and 2.6 µM, respectively. Besides, the relative binding affinity (RBA) in [2] was determined as 0.09. The Activity in the experiment with MCF7 [3] came to 47%; in the experiment on MCF7 [4] it was 31%.

In the case of `COc1cc(O)c2c(C=O)c(-c3ccc(O)cc3O)oc2c1` [EBENFURAN II], the EC50 in the experiment on MCF7 [1] was 5.5 µM. For the same compound, in experiment [2], the relative binding affinity (RBA) worked out at 0.18. Also, the Activity in the experiment with MCF7 [3] was determined as 111%; with MCF7 [4], 64%.

In the case of `COc1cc(O)ccc1-c1oc2cc(OC)c(CCC(C)(C)O)c(O)c2c1C=O` [EBENFURAN VI], the relative binding affinity (RBA) in experiment [2] is 0.06. For the same compound, the figures for the Activity in the experiment on MCF7 [3] and in the experiment with MCF7 [4] were 154% and 118%, respectively. In the experiment with MCF7 [5], it took 4.8 µM to reach a half-maximal effect (EC50).

As for `C[C@]12CC[C@@H]3c4ccc(O)cc4CC[C@H]3[C@@H]1CC[C@@H]2O` [ESTRADIOL], the Activity in the experiment with MCF7 [6] is on record as 104%; in the experiment on MCF7 [7], 163%.

In the case of `COc1cc(O)ccc1-c1oc2cc(OC)c(CC=C(C)C)c(O)c2c1C=O` [EBENFURAN IV], the values for the EC50 in the experiment with MCF7 [1] and with MCF7 [5] were 3.9 µM and 6.7 µM, respectively. Besides, the relative binding affinity (RBA) in experiment [2] worked out at 0.46. Further, the results for the Activity in the experiment with MCF7 [3] and with MCF7 [4] were 54% and 31%, respectively.

Turning to `C=C(C)C(O)Cc1c(OC)cc2oc(-c3ccc(O)cc3O)c(C=O)c2c1O` (stereo not drawn) [EBENFURAN VII], the relative binding affinity (RBA) in [2] was found to be 0.94. The values for the Activity in the experiment with MCF7 [3] and with MCF7 [4] were 123% and 79%, respectively.

Regarding `COc1cc2oc(-c3ccc(O)cc3O)c(C=O)c2c(O)c1CCC(C)(C)O` [EBENFURAN V], in experiment [2], the relative binding affinity (RBA) worked out at 0.23. The figures for the Activity in the experiment with MCF7 [3] and in the experiment on MCF7 [4] were 115% and 98%, respectively.

Take `C[C@]12CC[C@@H]3c4ccc(O)cc4C[C@@H](CCCCCCCCC[S+]([O-])CCCC(F)(F)C(F)(F)F)[C@H]3[C@@H]1CC[C@@H]2O` (stereo partly drawn) [FULVESTRANT]: the Activity stood at 103% with MCF7 [8] and 63% in the experiment on MCF7 [9].
